The record followed here is ChEMBL document CHEMBL4304834, “3-Amino-chromanes and Tetrahydroquinolines as Selective 5-HT2B, 5-HT7, or σ1 Receptor Ligands” (ACS Med Chem Lett, 2019).

The target in data set [1] is Sodium-dependent noradrenaline transporter (Homo sapiens, UniProt P23975). Briefly: Displacement of [3H]-Nisoxetine from human recombinant NET receptor expressed in stable HEK cells at 10 uM after 90 mins by microbeta scintillation counting method relative to control. Type of data set: cell-based. The procedure, abridged: (§1)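 Radioligand binding run by the NIMH Psychoactive Drug Screening Program. […] Otherwise Ki comes from sigmoidal curve fits of triplicate measurements in a single experiment, or is averaged over repeated experiments each run in triplicate.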
Sequence of Sodium-dependent noradrenaline transporter (P23975 whole entry): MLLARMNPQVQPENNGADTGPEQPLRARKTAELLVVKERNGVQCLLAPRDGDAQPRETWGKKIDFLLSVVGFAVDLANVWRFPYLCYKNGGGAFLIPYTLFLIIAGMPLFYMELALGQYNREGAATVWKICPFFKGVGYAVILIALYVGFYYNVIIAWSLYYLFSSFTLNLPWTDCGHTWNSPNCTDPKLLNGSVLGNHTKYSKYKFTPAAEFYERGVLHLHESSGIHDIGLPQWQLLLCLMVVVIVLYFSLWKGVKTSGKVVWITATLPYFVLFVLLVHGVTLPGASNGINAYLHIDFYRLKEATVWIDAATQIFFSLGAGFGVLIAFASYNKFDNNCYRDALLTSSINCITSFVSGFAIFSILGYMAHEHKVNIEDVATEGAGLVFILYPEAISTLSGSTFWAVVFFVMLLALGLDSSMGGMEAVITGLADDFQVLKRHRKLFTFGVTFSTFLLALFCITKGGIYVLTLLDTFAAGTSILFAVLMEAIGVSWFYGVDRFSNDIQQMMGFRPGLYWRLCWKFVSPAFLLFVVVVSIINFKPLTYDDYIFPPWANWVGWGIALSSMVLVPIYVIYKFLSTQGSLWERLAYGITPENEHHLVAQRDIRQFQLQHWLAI
For orientation: In a radioligand displacement assay an active substance lowers the binding of a labelled ligand.

For data set [2], the species on record is Homo sapiens. Kind of data set: Selectivity index, ratio of Ki for human recombinant 5-HT2B receptor to Ki for human recombinant sigma1 receptor.
The species entered for data set [3] is Homo sapiens. Kind of data set: Selectivity index, ratio of Ki for human recombinant sigma2 receptor to Ki for human recombinant sigma1 receptor. Put shortly: (§2)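 Both Ki values in each ratio come from NIMH Psychoactive Drug Screening Program radioligand binding. […] Other targets were given full binding curves, measured in triplicate, and Ki was taken from a sigmoidal curve fit. Some values were repeated in duplicate or triplicate independent experiments.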

The species named for data set [4] is Homo sapiens. Briefly: Selectivity index, ratio of Ki for human recombinant 5-HT1A to Ki for human recombinant sigma1 receptor.
The species entered for data set [5] is Homo sapiens. Briefly: Selectivity index, ratio of Ki for human recombinant 5-HT1D receptor to Ki for human recombinant sigma1 receptor.
Data set [6] is filed under the species Homo sapiens. Kind of data set: Selectivity index, ratio of Ki for human recombinant 5-HT3 receptor to Ki for human recombinant sigma1 receptor.
The species named for data set [7] is Homo sapiens. Kind of data set: Selectivity index, ratio of Ki for human recombinant adrenergic alpha1A receptor to Ki for human recombinant sigma1 receptor. The procedure, abridged: as §2
The species named for data set [8] is Homo sapiens. Briefly: Selectivity index, ratio of Ki for human recombinant adrenergic Alpha1D receptor to human recombinant sigma1 receptor. The procedure, abridged: as §2
The species named for data set [9] is Homo sapiens. Briefly: Selectivity index, ratio of Ki for human recombinant adrenergic Alpha2B receptor to Ki for human recombinant sigma1 receptor. Put shortly:
as §2

Data set [10] is filed under the species Homo sapiens. Kind of data set: Selectivity index, ratio of Ki for human recombinant adrenergic Alpha2C receptor to Ki for human recombinant sigma1 receptor. The procedure, abridged:
as §2

The species entered for data set [11] is Homo sapiens. Kind of data set: Selectivity index, ratio of Ki for human recombinant adrenergic Beta2 receptor to Ki for human recombinant sigma1 receptor. Put shortly: as §2
The species entered for data set [12] is Homo sapiens. Briefly: Selectivity index, ratio of Ki for human recombinant adrenergic Beta3 receptor to Ki for human recombinant sigma1 receptor. Put shortly: as §2
Data set [13] is described as follows: Selectivity index, ratio of Ki for rat brain BZP receptor to Ki for human recombinant sigma1 receptor. Put shortly: as §2
The species named for data set [14] is Homo sapiens. Briefly: Selectivity index, ratio of Ki for human recombinant dopamine D4 receptor to Ki for human recombinant sigma1 receptor. The procedure, abridged:
as §2

Data set [15] is filed under the species Homo sapiens. Briefly: Selectivity index, ratio of Ki for human recombinant dopamine D5 receptor to Ki for human recombinant sigma1 receptor. Put shortly:
as §2

Data set [16] can be described thus: Selectivity index, ratio of Ki for rat brain GABAA receptor to Ki for human recombinant sigma1 receptor. The procedure, abridged: as §2
The species named for data set [17] is Homo sapiens. Kind of data set: Selectivity index, ratio of Ki for human recombinant histamine H1 receptor to Ki for human recombinant sigma1 receptor. Put shortly:
as §2

The species entered for data set [18] is Homo sapiens. Kind of data set: Selectivity index, ratio of Ki for human recombinant histamine H2 receptor to Ki for human recombinant sigma1 receptor. The procedure, abridged: as §2
For data set [19], the species on record is Homo sapiens. Kind of data set: Selectivity index, ratio of Ki for human recombinant histamine H4 receptor to Ki for human recombinant sigma1 receptor. Put shortly:
as §2

The species named for data set [20] is Homo sapiens. Briefly: Selectivity index, ratio of Ki for human recombinant Muscarinic acetylcholine M1 receptor to Ki for human recombinant sigma1 receptor. The procedure, abridged:
as §2

The species named for data set [21] is Homo sapiens. Kind of data set: Selectivity index, ratio of Ki for human recombinant Muscarinic acetylcholine M2 receptor to Ki for human recombinant sigma1 receptor. Put shortly:
as §2

Data set [22] is filed under the species Homo sapiens. Kind of data set: Selectivity index, ratio of Ki for human recombinant Muscarinic acetylcholine M3 receptor to Ki for human recombinant sigma1 receptor. The procedure, abridged:
as §2

The species named for data set [23] is Homo sapiens. Kind of data set: Selectivity index, ratio of Ki for human recombinant Muscarinic acetylcholine M4 receptor to Ki for human recombinant sigma1 receptor. Put shortly:
as §2

The species named for data set [24] is Homo sapiens. Briefly: Selectivity index, ratio of Ki for human recombinant NET receptor to Ki for human recombinant sigma1 receptor. The procedure, abridged:
as §2

Data set [25] is filed under the species Homo sapiens. Briefly: Selectivity index, ratio of Ki for human recombinant MOR receptor to Ki for human recombinant sigma1 receptor. The procedure, abridged:
as §2

Data set [26] deals with 661W. Briefly: Cytotoxicity against mouse 661W cells at 200 uM after 24 hrs by MTT assay. It counts as cell-based. Put shortly:
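661W cells treated 24 h with test agent at 10, 30, 100 and 200 μM. Viability is measured by MTT and compared with nontreated cells.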
A general note: Tetrazolium dyes change colour on reduction, which living cells bring about.

Data set [27] concerns 661W. Briefly: Cytoprotective activity in mouse 661W cells assessed as inhibition of t-BHP induced oxidative stress by measuring increase in cell viability after 24 hrs by MTT assay. Type of data set: functional, cell-based.
For data set [28], the system named is 661W. Kind of data set: Cytoprotective activity in mouse 661W cells assessed as reduction in tBHP-induced ROS level at 30 uM after 2 hrs by […] fluorescent microscopic analysis. It counts as functional, cell-based. Put shortly:
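661W cells seeded on coverslips for 18 h, then exposed 2 h to 55 μM tBHP with or without test agent or (+)-pentazocine. ROS are detected with CellROX green dye by epifluorescence, with DAPI marking nuclei. Fluorescence intensity is quantified as mean ± SD from three independent experiments, each run in duplicate.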

Data set [29] has as its target Alpha-2A adrenergic receptor (Homo sapiens) (UniProt P08913). Briefly: Displacement of [3H]-Rauwolscine from human recombinant adrenergic Alpha2A receptor expressed in stable MDCK cells at 10 uM after 90 mins by microbeta scintillation counting method relative to control. Type of data set: cell-based.
For a further data set, the species on record is Rattus norvegicus. Briefly: Displacement of [3H]-Flunitrazepam from BZP receptor in rat brain at 10 uM after 90 mins by microbeta scintillation counting method. Type of data set: tissue-based. The procedure, abridged: as §1

Active and inactive are the calls of the source. The rule behind the calls is not given here.

Sequence of Alpha-2A adrenergic receptor (Homo sapiens) (P08913 whole entry): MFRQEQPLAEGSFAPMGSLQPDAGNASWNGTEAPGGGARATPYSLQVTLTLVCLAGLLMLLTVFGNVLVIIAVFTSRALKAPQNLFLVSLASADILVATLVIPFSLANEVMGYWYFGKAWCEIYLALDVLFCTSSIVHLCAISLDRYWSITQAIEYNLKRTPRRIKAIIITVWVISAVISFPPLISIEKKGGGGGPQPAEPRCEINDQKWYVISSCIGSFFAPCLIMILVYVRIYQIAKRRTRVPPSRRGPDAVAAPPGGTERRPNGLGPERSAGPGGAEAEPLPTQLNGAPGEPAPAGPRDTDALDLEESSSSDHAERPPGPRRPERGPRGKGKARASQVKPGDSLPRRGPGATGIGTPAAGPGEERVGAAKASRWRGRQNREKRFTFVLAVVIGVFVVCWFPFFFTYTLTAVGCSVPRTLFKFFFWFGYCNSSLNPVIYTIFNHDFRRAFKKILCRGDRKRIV

Take `COc1cc(OC)c2c(c1)OC[C@@]1(C)NCC[C@@H]21` (racemic): in data set [1], the inhibition (usually the change of the read-out against control, counted positive when it falls) was less than 50%. Moreover, the Ratio Ki is greater than 5 in the data set filed under Homo sapiens [2]; greater than 200 in the data set listed under Homo sapiens [3]; greater than 20 in the data set listed under Homo sapiens [4]; greater than 20 in the data set listed under Homo sapiens [5]; greater than 20 in the data set listed under Homo sapiens [6]; greater than 20 in the data set filed under Homo sapiens [7]. For the same compound, the Ratio Ki (in the data set listed under Homo sapiens [8]; in the data set filed under Homo sapiens [9]; in the data set filed under Homo sapiens [10]; in the data set listed under Homo sapiens [11]; in the data set filed under Homo sapiens [12]; in data set [13]) was greater than 20 throughout. In addition, the Ratio Ki (in the data set filed under Homo sapiens [14]; in the data set filed under Homo sapiens [15]; in data set [16]; in the data set filed under Homo sapiens [17]; in the data set listed under Homo sapiens [18]; in the data set listed under Homo sapiens [19]) was greater than 20 throughout. In addition, the Ratio Ki in the data set listed under Homo sapiens [20], in the data set listed under Homo sapiens [21], in the data set listed under Homo sapiens [22], in the data set listed under Homo sapiens [23], in the data set filed under Homo sapiens [24] and in the data set filed under Homo sapiens [25] was greater than 20 each time. The Activity result with 661W [26] was “Non-Toxic”; in the data set on 661W [27] it was “Dose-dependent effect”. The inhibition entry in the data set with 661W [28] was “Active”.

Regarding `CC[C@H]1c2cc(C)ccc2OC[C@@]1(C)N` (racemic), the inhibition (in [29]; in the data set filed under Rattus norvegicus) was less than 50% throughout.
